According to paper PMC2605016 (Structure (London, England : 1993), 2008):

Tests used:
[1] = CaM pull-down assay with lens membranes; type: binding, lamb; conditions: Ca^2+ treated lens pellets, molar excess EGTA, data not shown
Procedure, shortened: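 Lamb lens fiber-cell membranes (2mg/ml total protein) were incubated with recombinant vertebrate CaM (0.67mg/ml) in 10mM Tris pH 8.0, 10mM CaCl2 for 30 minutes at 37°C. Binding was stopped on ice, and free CaM was removed by centrifugation at 10,000xg with 4 pellet washes. Molar excess EGTA was then added to the Ca2+-treated pellets. CaM was detected by SDS-PAGE with silver staining and by western blot.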

15N-CaM = 15N-CaM (Homo sapiens, UniProt P0DP23); test: NMR titration of 15N-CaM with AQP0 peptides; type: binding, vertebrate; conditions: 25°C, pH 6.5, Ca^2+, data not shown
calmodulin (CaM) = test: 15N-HSQC NMR titration of 15N-CaM; conditions: reference: unmodified AQP0CBD peptide, second binding event (1:2); sites S235

Compound: O=C(O)CN(CCOCCOCCN(CC(=O)O)CC(=O)O)CC(=O)O [EGTA]
- removal of membrane-bound CaM by EGTA [1]: efficiently removed

Compound: AQP0loop: peptide corresponding to a cytosolic AQP0 loop, residues 148–158, negative control (TYDERRNGRLG)
- interaction of control peptide with CaM (15N-CaM): no interaction

Compound: Aquaporin-0 (AQP0, MIP) 223-242 (from UniProt Q6J8I9) S235-P peptide, second binding event (1:2)
- KD (calmodulin (CaM)): weaker; reference 6.5 ± 5.5 × 10−6
